Measured values taken from ChEMBL document CHEMBL4364322, “Protective effect of piceatannol and bioactive stilbene derivatives against hypoxia-induced toxicity in H9c2 cardiomyocytes and structural elucidation as 5-LOX inhibitors” (Eur J Med Chem, 2019).
Activity calls are given as the source filed them. The calls are words filed in the database; no cut-off is given here.

Tests used:
[1] = test system: H9c2; assay: Cytoprotective activity against hypoxia-induced toxicity rat H9c2 cells assessed as increase in cell viability at 80 nM to 7 uM preincubated for 18 hrs followed by incubated in hypoxia for 48 hrs by MTT assay; assay type: functional
Outline: (§1)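 10^4 H9c2 cells were seeded and grown 24 h at 37 °C. Compound (80 nM–20 µM) was added either 18 h before or just before 48 h hypoxia in a sealed humidified chamber (5% CO2, 95% N2). Viability was measured by MTT for about 2 h, with formazan dissolved in HCl/isopropanol and read at 570 nm. Results are % of corresponding control, triplicates.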

[2] = test system: H9c2; assay: Cytoprotective activity against hypoxia-induced toxicity rat H9c2 cells assessed as increase in cell viability at 80 nM to 7 uM incubated for 18 hrs in hypoxia measured after 48 hrs by MTT assay; assay type: functional; outline: as §1
[3] = test system: H9c2; assay: Antioxidant activity in rat H9c2 cells assessed as reduction in hypoxia-induced NO release at 80 nM to 2 uM preincubated for 18 hrs followed by incubated in hypoxia for 48 hrs by griess assay; assay type: functional, cell-based
Outline: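 10^4 H9c2 cells were pretreated 18 h at 37 °C with 80 nM or 2 µM, then held 48 h in a hypoxic chamber. Supernatant nitrite was measured with Griess reagent (0.5% sulfanilamide, 2.5% H3PO4, 0.05% naphthylethylene diamine) for 10 min at RT. Absorbance was read at 550 nm against a sodium nitrite standard curve.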

[4] = test system: H9c2; assay: Antioxidant activity in rat H9c2 cells assessed as reduction in hypoxia-induced lipid peroxidation by measuring TBARS level preincubated for 18 hrs followed by incubated in hypoxia for 48 hrs by spectrophotometry; assay type: functional, cell-based
Outline: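 10^4 H9c2 cells were pretreated 18 h with 80 nM or 2 µM, then held 48 h under hypoxia. Cells were lysed in modified RIPA buffer. Lysates were mixed with 20% acetic acid (pH 3.5) and 0.78% thiobarbituric acid, heated at 95 °C for 45 min, and centrifuged. A532 was read and expressed as TBARS per µg protein. Triplicate measurements, duplicate experiments.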

[5] = test system: H9c2; assay: Antioxidant activity in rat H9c2 cells assessed as increase in hypoxia-induced reduction of MnSOD expression at 2 uM preincubated for 18 hrs followed by incubated in hypoxia for 48 hrs by Western blot analysis; assay type: functional, cell-based
Outline: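 H9c2 cells were pretreated 18 h at 80 nM or 2 µM, then held 48 h under hypoxia. Lysates were made in RIPA buffer with protease inhibitors and DTT, and 80 µg protein was run on 12% SDS-PAGE. Blots were probed overnight at 4 °C with anti-MnSOD, with GAPDH as internal standard. Detection was by ECL and bands were quantified by densitometry.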

[6] = biological target: T1, Polyunsaturated fatty acid 5-lipoxygenase (Homo sapiens, UniProt P09917); assay: Inhibition of 5-LOX in human PMNL cells assessed as A23187-stimulated LTB4 production preincubated for 15 mins followed by A23187 addition and measured after 10 mins by HPLC analysis; assay type: cell-based
T1 sequence (P09917 whole entry): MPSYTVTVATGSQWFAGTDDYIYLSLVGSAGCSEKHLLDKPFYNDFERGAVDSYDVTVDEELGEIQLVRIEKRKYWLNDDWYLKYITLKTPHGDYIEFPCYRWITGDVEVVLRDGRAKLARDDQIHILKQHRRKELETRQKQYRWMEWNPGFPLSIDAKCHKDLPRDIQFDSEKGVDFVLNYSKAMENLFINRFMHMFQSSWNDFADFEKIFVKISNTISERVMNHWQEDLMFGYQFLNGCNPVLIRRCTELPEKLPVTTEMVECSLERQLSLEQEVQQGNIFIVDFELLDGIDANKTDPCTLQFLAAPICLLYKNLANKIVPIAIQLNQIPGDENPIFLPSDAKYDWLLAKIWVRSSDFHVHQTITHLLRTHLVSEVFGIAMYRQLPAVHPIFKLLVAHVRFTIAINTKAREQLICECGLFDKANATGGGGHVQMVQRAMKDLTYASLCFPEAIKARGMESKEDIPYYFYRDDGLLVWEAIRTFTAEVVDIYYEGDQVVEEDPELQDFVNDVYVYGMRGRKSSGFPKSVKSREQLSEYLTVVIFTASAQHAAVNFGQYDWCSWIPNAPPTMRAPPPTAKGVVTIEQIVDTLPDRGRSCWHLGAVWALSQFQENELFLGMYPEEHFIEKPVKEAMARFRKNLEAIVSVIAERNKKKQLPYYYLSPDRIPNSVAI
Outline: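 Human PMNL (5×10^6 in 1 ml PBS with 1 mg/ml glucose and 1 mM CaCl2) were preincubated with compound 15 min at 37 °C. 2.5 µM A23187 was added for 10 min at 37 °C, and the reaction was stopped with methanol. 5-LOX products were analysed by HPLC.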

[7] = test system: H9c2; assay: Cytoprotective activity against hypoxia-induced toxicity rat H9c2 cells assessed as cell death at 20 uM incubated for 18 hrs in hypoxia measured after 48 hrs by MTT assay
[8] = test system: H9c2; assay: Cytoprotective activity against hypoxia-induced toxicity rat H9c2 cells assessed as cell death at 20 uM preincubated for 18 hrs followed by incubated in hypoxia for 48 hrs by MTT assay
[9] = biological target: T2, Polyunsaturated fatty acid 5-lipoxygenase (Homo sapiens) (UniProt P09917); assay: Residual activity of human 5-LOX expressed in Escherichia coli BL21 using arachidonic acid as substrate at 10 uM preincubated for 15 mins followed by substrate addition by HPLC analysis relative to control
T2 sequence (whole entry): T1 sequence (P09917 whole entry)

[10] = test system: H9c2; assay: Cytoprotective activity against hypoxia-induced toxicity rat H9c2 cells assessed as increase in cell viability at 80 nM preincubated for 18 hrs followed by incubated in hypoxia for 48 hrs by MTT assay; assay type: functional; outline: as §1
[11] = biological target: T1, Polyunsaturated fatty acid 5-lipoxygenase; assay: Inhibition of human 5-LOX expressed in Escherichia coli BL21 using arachidonic acid as substrate preincubated for 15 mins followed by substrate addition by HPLC analysis
Outline: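 Human recombinant 5-LOX was expressed in E. coli BL21 (pT3-5LO) and purified. Enzyme (0.5 µg) in PBS/EDTA was preincubated with compound 15 min at 4 °C, then warmed 30 s at 37 °C. The reaction was started with 2 mM CaCl2 plus 20 µM arachidonic acid and run 10 min at 37 °C. Products were analysed by HPLC.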

[12] = test system: H9c2; assay: Cytoprotective activity against hypoxia-induced apoptosis in rat H9c2 cells assessed as early apoptotic cells at 2 uM preincubated for 18 hrs followed by incubated in hypoxia for 48 hrs by annexin V based flow cytometry; assay type: functional, cell-based
Outline: (§2)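 H9c2 cells were pretreated 18 h at 2 µM, then grown under normoxia or hypoxia. Apoptotic cells were detected by flow cytometry with fluorescein-annexin V staining. The read-out is % annexin V-positive cells.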

[13] = test system: H9c2; assay: Antioxidant activity in rat H9c2 cells assessed as hypoxia-induced RO production at 2 uM preincubated for 18 hrs followed by incubated in hypoxia for 48 hrs by DCFH-DA staining-based flow cytometric analysis( Rvb = 45 %); assay type: functional
[14] = test system: H9c2; assay: Cytoprotective activity against hypoxia-induced apoptosis in rat H9c2 cells assessed as early apoptotic cells at 2 uM preincubated for 18 hrs followed by incubated in hypoxia for 48 hrs by annexin V based flow cytometry (reference value: 60 %); assay type: functional; outline: as §2

Question: For Oc1ccc(/C=C/c2cc(O)cc(O)c2)cc1 [RESVERATROL], which Activity [1] is on record?
Answer: The Activity was 95%.

Question: And the Activity [2]?
Answer: The Activity was 95%.

Question: And the Activity [3]?
Answer: Its Activity is “Active”.

Question: And the Activity [4]?
Answer: Its Activity is “Dose-dependent effect”.

Question: And the Activity [5]?
Answer: The Activity was “Active”.

Question: What about the IC50 [6] of the same molecule?
Answer: The IC50 was 4900 nM.

Question: And the cell death [7]?
Answer: Its cell death is 80%.

Question: And the cell death [8]?
Answer: The cell death was 80%.

Question: And the residual activity [9]?
Answer: Its residual activity is 63.4%.

Question: With COc1ccc(/C=C/c2cc(OC)cc(OC)c2)cc1 [TRISMETHOXYRESVERATROL] as the molecule, how does the Activity [10] read?
Answer: The Activity was 25 - 35%.

Question: And the IC50 [11]?
Answer: The IC50 was 3620 nM.

Question: What about the IC50 [6] of the same molecule?
Answer: The IC50 was 760 nM.

Question: With CC(c1cc2ccccc2s1)N(O)C(N)=O (configuration not stated) as the molecule, how does the Activity [12] read?
Answer: Its Activity is “inactive”.

Question: What does the source list for COc1cc(/C=C/c2ccc(OC)c(O)c2)cc(OC)c1?
Answer: Activity [10]: 25 - 35%; IC50 [11]: 5490 nM; IC50 [6]: 5480 nM

Question: What does the source list for Oc1cc(O)cc(/C=C/c2ccc(O)c(O)c2)c1 [PICEATANNOL]?
Answer: Activity [1]: Active; Activity [2]: Active; Activity [3]: Active; Activity [4]: Dose-dependent effect; Activity [5]: Active; Activity [13]: 38%; IC50 [11]: 1100 nM; IC50 [6]: 240 nM; Activity [12]: inactive; cell death [7]: 80%; cell death [8]: 80%

Question: With COc1cc(/C=C/c2ccc(O)c(OC)c2)cc(OC)c1 as the molecule, how does the Activity [10] read?
Answer: The Activity was 25 - 35%.

Question: And the IC50 [11]?
Answer: Its IC50 is 780 nM.

Question: What about the IC50 [6] of the same molecule?
Answer: Its IC50 is 70 nM.

Question: What does the source list for COc1cc(/C=C/c2ccc(O)c(O)c2)cc(OC)c1?
Answer: Activity [10]: 25 - 35%; IC50 [11]: 320 nM; IC50 [6]: 50 nM

Question: What does the source list for COc1cc(/C=C/c2ccc(O)cc2)cc(OC)c1 [PTEROSTILBENE]?
Answer: Activity [10]: 25 - 35%; Activity [14]: 25%; IC50 [11]: 3910 nM; IC50 [6]: 530 nM
